What was measured:
Ribonuclease pancreatic = molecular target: T1, Ribonuclease pancreatic (Bos taurus, UniProt P61823); test: Inhibition of bovine pancreas RNase A assessed as undigested supercoiled pBR322 DNA concentration
T1 sequence (P61823 whole entry): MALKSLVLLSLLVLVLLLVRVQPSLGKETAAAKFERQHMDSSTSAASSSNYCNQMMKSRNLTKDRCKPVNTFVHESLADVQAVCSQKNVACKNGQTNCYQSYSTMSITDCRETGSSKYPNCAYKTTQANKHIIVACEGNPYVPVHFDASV
Method in brief: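 Restriction enzyme or nuclease activity followed as the remaining undigested supercoiled pBR322 DNA (or RNA) after reaction.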

DNA topoisomerase 1 [1] = molecular target: T2, DNA topoisomerase 1 (Homo sapiens, UniProt P11387); test: Inhibition topoisomerase 1 in human COLO201 cells assessed as conversion of supercoiled pBR322 DNA to relaxed form; type: cell-based
T2 sequence (P11387 whole entry): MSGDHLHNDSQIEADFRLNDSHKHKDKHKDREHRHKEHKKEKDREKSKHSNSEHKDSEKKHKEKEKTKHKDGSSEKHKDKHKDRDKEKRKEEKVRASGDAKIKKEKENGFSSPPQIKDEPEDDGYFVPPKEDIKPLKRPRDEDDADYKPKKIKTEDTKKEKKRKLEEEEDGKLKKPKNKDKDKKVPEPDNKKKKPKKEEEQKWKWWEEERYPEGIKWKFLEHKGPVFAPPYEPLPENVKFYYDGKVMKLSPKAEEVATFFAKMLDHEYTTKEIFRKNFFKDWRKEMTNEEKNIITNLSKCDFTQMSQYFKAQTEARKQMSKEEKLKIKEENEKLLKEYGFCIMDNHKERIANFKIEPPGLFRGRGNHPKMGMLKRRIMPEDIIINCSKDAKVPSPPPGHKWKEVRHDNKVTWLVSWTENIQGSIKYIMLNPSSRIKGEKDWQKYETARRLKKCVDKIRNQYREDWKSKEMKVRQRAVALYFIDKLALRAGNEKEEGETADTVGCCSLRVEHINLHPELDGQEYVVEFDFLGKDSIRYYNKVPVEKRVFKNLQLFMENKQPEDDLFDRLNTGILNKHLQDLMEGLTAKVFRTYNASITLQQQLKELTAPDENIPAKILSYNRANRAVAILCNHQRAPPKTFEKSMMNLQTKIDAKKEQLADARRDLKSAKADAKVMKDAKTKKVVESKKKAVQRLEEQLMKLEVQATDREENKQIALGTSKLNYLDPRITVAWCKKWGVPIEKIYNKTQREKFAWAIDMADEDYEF
Method in brief: (§1)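 Topo I source: crude extract from cells grown 5 days, PBS-washed and pelleted (1 × 10^6 cells), then lysed 30 min on ice in Tris-HCl pH 7.5 buffer with MgCl2, EGTA, AEBSF, β-mercaptoethanol, 0.5% CHAPS and 10% glycerin. The cleared supernatant relaxes supercoiled pBR322 DNA. Products are resolved on agarose gel and scored by densitometry.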

DNA topoisomerase 1 [2] = molecular target: T2, DNA topoisomerase 1; test: Inhibition topoisomerase 1 in human HeLa cells assessed as conversion of supercoiled pBR322 DNA to relaxed form; type: cell-based; method in brief: as §1
DNA topoisomerase 1 [3] = molecular target: T2, DNA topoisomerase 1; test: Inhibition topoisomerase 1 in human A549 cells assessed as conversion of supercoiled pBR322 DNA to relaxed form; type: cell-based; method in brief: as §1

Compound	IC50 (Ribonuclease pancreatic)	IC50 (DNA topoisomerase 1 [1])	IC50 (DNA topoisomerase 1 [2])	IC50 (DNA topoisomerase 1 [3])
COc1cccc2c1C(=O)c1c(O)c3c(c(O)c1C2=O)C[C@@](O)(C(=O)CO)C[C@@H]3O[C@H]1C[C@H](N)[C@H](O)[C@H](C)O1 [DOXORUBICIN]	25 µM			
C=C1NC(=O)C(C)C(CCC(C)C(=O)/C=C/C(C)=C/CC(C)CCCCCCC)OC(=O)[C@H](CC(OS(=O)(=O)O)C(N)=O)NC(=O)[C@@H](C)CNC1=O (stereo not given in full) [TOPOSTATIN]	> 250 µM	50 µM	29 µM	55 µM
CC[C@@]1(O)C(=O)OCc2c1cc1n(c2=O)Cc2cc3ccccc3nc2-1 [CAMPTOTHECIN]	> 300 µM			
O=C1Oc2cc(O)ccc2/C1=C\c1ccc(O)cc1 [ISOAUROSTATIN]	> 400 µM	> 400 µM	> 400 µM	> 400 µM
